# In ChEMBL document CHEMBL3232903, “New pyrazolobenzothiazine derivatives as hepatitis C virus NS5B polymerase palm site I inhibitors” (J Med Chem, 2014):
# Legend:
# [1] = Apparent permeability of the compound after 5 hrs by PAMPA-GI model analysis; assay type: physicochemical
# Summary of the method: (§1)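 PAMPA, gastrointestinal model. Donor 0.5 mM, diluted from 1 mM DMSO stock in phosphate buffer pH 7.4 (0.025 M). Filter coated with 1% w/v phosphatidylcholine in dodecane; acceptor 50% DMSO in buffer. Incubated 5 or 22 h at room temperature with gentle shaking. Both sides analysed by LC-UV at 254 nm, concentration from peak area. Papp in cm/s and % membrane retention calculated by equations; three plates on different days.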
# [2] = Apparent permeability of the compound after 22 hrs by PAMPA-GI model analysis; assay type: physicochemical; summary of the method: as §1
# [3] = Apparent permeability of the compound assessed as membrane retention after 5 hrs by PAMPA assay; assay type: physicochemical; summary of the method: as §1
# [4] = Apparent permeability of the compound assessed as membrane retention after 22 hrs by PAMPA assay; assay type: physicochemical; summary of the method: as §1
# [5] = Metabolic stability of the compound in human liver microsomes assessed as unmodified compound remaining after 60 mins; assay type: ADME; settings: read-out: Stability
# Summary of the method: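 Compound at 50 μM final (DMSO ≤2%) incubated 60 min at 37 °C with human liver microsomal protein (0.2 mg/mL) and an NADPH-generating system in 125 mM phosphate buffer, pH 7.4. Unmodified parent was quantified by LC–MS and reported as percentage remaining.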
# [6] = Induction of phospholipidosis in human Huh-9-13 cells assessed as multilamellar bodies formation at 90 uM by monodansylcadaverine staining; assay type: cell-based
# Summary of the method: (§2)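 Huh-9-13 cells seeded at 25.000 cells/dish in complete DMEM without G418 at 37 °C, 5% CO2. Next day, compound (90 μM) or DMSO added for 3 days. Then stained 30 min with monodansylcadaverine (50 μM; ex 340/em 530 nm), LipidTOX Red (1/1000; ex 577/em 609 nm) or Nile Red (2 μg/mL; yellow-gold at ex 552/em 636 nm). Imaged by confocal microscopy.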
# [7] = Induction of steatosis in human Huh-9-13 cells assessed as intracellular accumulation of neutral lipids at 90 uM by Nile Red staining; assay type: cell-based; summary of the method: as §2
# [8] = Induction of steatosis in human Huh-9-13 cells assessed as increase in size of lipid droplets at 90 uM by LipidTOX red staining; assay type: cell-based; summary of the method: as §2
# [9] = system: Hepatitis C virus isolate HC-J4; experiment: Inhibition of RNA-dependent RNA polymerase activity of HCV genotype 1b HC-J4 recombinant N-terminal histidine tagged C-terminal 21 aminoacids truncated NS5B polymerase at 50 uM after 1 hr by standard primer dependent elongation assay
# Summary of the method: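 Recombinant NS5BCΔ21 genotype 1b in a primer-dependent elongation assay. […] IC50 is the concentration halving enzyme activity in vitro; mean ± SD of two independent experiments in duplicate.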
# [10] = Inhibition of RNA-dependent RNA polymerase activity of HCV genotype 1b HC-J4 recombinant N-terminal histidine tagged C-terminal 21 aminoacids truncated NS5B polymerase after 1 hr by standard primer dependent elongation assay; design: species or system Hepatitis C virus isolate HC-J4
# Summary of the method: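 Recombinant NS5BCΔ21 genotype 1b in a primer-dependent elongation assay. IC50 is the concentration halving enzyme activity in vitro; mean ± SD of two independent experiments in duplicate.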
# Hepatitis C virus [11] = experiment: Antiviral activity against HCV genotype 1b […] replicon infected in human Huh9-13 cells assessed as decrease in replicon RNA content by RT-qPCR analysis; assay type: functional, cell-based, Hepacivirus hominis
# Summary of the method: (§3)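 Subgenomic genotype 1b HCV replicon cells: Huh-9-13 (Huh-7 background, no luciferase reporter) and HuH6 (different adaptive mutations). EC50 from decrease in replicon RNA measured by RT-qPCR. Host-cell proliferation and metabolism checked in parallel by MTS assay.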
# [12] = target: RNA-directed RNA polymerase (Hepacivirus hominis, UniProt O39930, P495L); experiment: Inhibition of RNA-dependent RNA polymerase activity of HCV genotype 1b HC-J4 recombinant N-terminal histidine tagged C-terminal 21 aminoacids truncated NS5B polymerase P495L mutant at thumb site 1 after 1 hr by standard primer dependent elongation assay; design: species or system Hepatitis C virus isolate HC-J4
# Chain of RNA-directed RNA polymerase (Hepacivirus hominis, UniProt O39930, P495L) (O39930 entry or part of it P495L): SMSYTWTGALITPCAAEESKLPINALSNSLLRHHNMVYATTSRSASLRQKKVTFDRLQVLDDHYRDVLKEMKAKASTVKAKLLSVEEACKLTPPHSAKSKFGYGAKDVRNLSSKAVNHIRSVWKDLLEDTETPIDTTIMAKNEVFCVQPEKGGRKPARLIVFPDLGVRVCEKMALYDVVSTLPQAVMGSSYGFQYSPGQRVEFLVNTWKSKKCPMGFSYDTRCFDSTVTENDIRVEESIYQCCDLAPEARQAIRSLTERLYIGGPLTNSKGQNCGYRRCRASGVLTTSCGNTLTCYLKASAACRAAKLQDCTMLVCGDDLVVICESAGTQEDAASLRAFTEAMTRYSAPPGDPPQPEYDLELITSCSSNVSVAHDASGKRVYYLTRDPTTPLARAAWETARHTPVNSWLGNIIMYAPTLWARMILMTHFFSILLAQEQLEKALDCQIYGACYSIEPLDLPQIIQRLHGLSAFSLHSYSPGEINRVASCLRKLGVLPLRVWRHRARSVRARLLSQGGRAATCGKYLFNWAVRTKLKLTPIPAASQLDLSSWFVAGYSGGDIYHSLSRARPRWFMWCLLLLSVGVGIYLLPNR
# Summary of the method: (§4)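 Recombinant NS5BCΔ21 genotype 1b mutants, M414T, M423T and P495L, each run in a primer-dependent elongation assay as for wild-type enzyme. IC50 is the mean ± SD of two independent experiments in duplicate.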
# [13] = target: RNA-directed RNA polymerase (Hepacivirus hominis, UniProt O39930, M423T); experiment: Inhibition of RNA-dependent RNA polymerase activity of HCV genotype 1b HC-J4 recombinant N-terminal histidine tagged C-terminal 21 aminoacids truncated NS5B polymerase M423T mutant at thumb site 2 after 1 hr by standard primer dependent elongation assay; design: species or system Hepatitis C virus isolate HC-J4; summary of the method: as §4
# Chain of RNA-directed RNA polymerase (Hepacivirus hominis, UniProt O39930, M423T) (O39930 entry or part of it M423T): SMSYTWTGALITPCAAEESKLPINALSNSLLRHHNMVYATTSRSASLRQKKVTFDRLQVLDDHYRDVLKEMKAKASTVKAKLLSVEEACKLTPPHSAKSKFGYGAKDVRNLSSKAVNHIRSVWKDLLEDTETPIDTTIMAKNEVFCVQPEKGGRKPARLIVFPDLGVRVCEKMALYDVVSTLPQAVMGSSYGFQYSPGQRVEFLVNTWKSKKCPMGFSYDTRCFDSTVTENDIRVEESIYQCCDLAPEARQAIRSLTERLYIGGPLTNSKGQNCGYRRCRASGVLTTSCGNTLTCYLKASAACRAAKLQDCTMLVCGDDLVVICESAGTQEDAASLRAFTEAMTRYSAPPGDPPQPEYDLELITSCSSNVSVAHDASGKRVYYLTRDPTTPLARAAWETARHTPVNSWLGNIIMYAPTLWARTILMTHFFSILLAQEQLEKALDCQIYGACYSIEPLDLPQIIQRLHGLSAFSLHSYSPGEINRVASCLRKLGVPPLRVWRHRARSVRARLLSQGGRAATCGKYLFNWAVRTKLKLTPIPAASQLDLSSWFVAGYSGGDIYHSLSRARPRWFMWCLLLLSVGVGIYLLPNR
# [14] = system: Hepatitis C virus isolate HC-J4; experiment: Ratio of IC50 for HCV genotype 1b HC-J4 recombinant N-terminal histidine tagged C-terminal 21 aminoacids truncated NS5B polymerase M414T mutant at palm site 1 to HCV genotype 1b HC-J4 recombinant N-terminal histidine tagged C-terminal 21 aminoacids truncated wild type NS5B polymerase
# Summary of the method: (§5)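 Fold change is the mutant NS5BCΔ21 IC50 (M414T, M423T or P495L) divided by the wild-type IC50. Both were measured in a primer-dependent elongation assay, from two independent experiments in duplicate.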
# [15] = system: Hepatitis C virus isolate HC-J4; experiment: Ratio of IC50 for HCV genotype 1b HC-J4 recombinant N-terminal histidine tagged C-terminal 21 aminoacids truncated NS5B polymerase P495L mutant at thumb site 1 to HCV genotype 1b HC-J4 recombinant N-terminal histidine tagged C-terminal 21 aminoacids truncated wild type NS5B polymerase; summary of the method: as §5
# [16] = system: Hepatitis C virus isolate HC-J4; experiment: Ratio of IC50 for HCV genotype 1b HC-J4 recombinant N-terminal histidine tagged C-terminal 21 aminoacids truncated NS5B polymerase M423T mutant at thumb site 2 to HCV genotype 1b HC-J4 recombinant N-terminal histidine tagged C-terminal 21 aminoacids truncated wild type NS5B polymerase; summary of the method: as §5
# [17] = target: RNA-directed RNA polymerase (Hepacivirus hominis, UniProt O39930, M414T); experiment: Inhibition of RNA-dependent RNA polymerase activity of HCV genotype 1b HC-J4 recombinant N-terminal histidine tagged C-terminal 21 aminoacids truncated NS5B polymerase M414T mutant at palm site 1 after 1 hr by standard primer dependent elongation assay; design: species or system Hepatitis C virus isolate HC-J4; summary of the method: as §4
# Chain of RNA-directed RNA polymerase (Hepacivirus hominis, UniProt O39930, M414T) (O39930 entry or part of it M414T): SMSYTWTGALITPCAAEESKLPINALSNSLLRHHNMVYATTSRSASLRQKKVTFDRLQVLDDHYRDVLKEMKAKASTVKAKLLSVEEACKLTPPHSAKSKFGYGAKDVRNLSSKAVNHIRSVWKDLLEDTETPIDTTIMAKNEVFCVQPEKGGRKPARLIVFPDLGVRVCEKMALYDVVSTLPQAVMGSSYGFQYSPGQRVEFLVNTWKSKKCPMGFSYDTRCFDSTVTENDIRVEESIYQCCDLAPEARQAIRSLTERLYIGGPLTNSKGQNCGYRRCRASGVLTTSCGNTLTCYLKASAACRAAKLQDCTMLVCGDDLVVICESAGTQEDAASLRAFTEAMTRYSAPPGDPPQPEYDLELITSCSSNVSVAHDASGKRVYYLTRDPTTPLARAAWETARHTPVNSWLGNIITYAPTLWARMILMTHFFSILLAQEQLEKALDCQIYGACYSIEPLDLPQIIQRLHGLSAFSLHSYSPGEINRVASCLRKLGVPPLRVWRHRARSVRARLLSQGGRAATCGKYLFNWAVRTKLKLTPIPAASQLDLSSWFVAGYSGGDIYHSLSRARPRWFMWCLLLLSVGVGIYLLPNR
# Hepatitis C virus [18] = experiment: Antiviral activity against HCV genotype 1b I389luc-ubi-neo/NS3-3'/5.1 replicon infected in human Huh5-2 cells assessed as inhibition of virus replication by luciferase assay; assay type: functional, cell-based, Hepacivirus hominis; settings: Huh-5-2
# [19] = Cytostatic activity against human Huh5-2 cells carrying HCV genotype 1b I389luc-ubi-neo/NS3-3'/5.1 replicon assessed as reduction in metabolic activity after 72 hrs by MTS assay; assay type: ADME, cell-based, Huh-5-2; settings: huh-5-2, 72 h
# Summary of the method: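 Replicon-bearing Huh-5-2 cells run in parallel with the antiviral read-out; CC50 is the concentration halving MTS bioreduction to formazan, taken as the antimetabolic effect on host cells; mean ± SD from at least three dose–response curves.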
# [20] = Cytotoxicity against human Huh5-2 cells carrying HCV genotype 1b I389luc-ubi-neo/NS3-3'/5.1 replicon assessed as cell morphological changes after 72 hrs by microscopic analysis; assay type: cell-based; settings: huh-5-2, 72 h
# Summary of the method: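 Huh-5-2 replicon cells examined by microscopy for changes in cell morphology after 72 h of compound treatment.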
# [21] = Selectivity index, ratio of CC50 for human Huh5-2 cells to EC50 for HCV genotype 1b I389luc-ubi-neo/NS3-3'/5.1 replicon infected in human Huh5-2 cells; design: species or system Huh-5-2
# Hepatitis C virus [22] = experiment: Antiviral activity against HCV genotype 1b I389luc-ubi-neo/NS3-3'/5.1 replicon infected in human Huh6 cells assessed as decrease in replicon RNA content by RT-qPCR analysis; assay type: functional, cell-based, Hepacivirus hominis; settings: HuH-6; summary of the method: as §3
# [23] = Cytostatic activity against human Huh-9-13 cells carrying HCV genotype 1b I389luc-ubi-neo/NS3-3'/5.1 replicon assessed as reduction in metabolic activity after 72 hrs by MTS assay; assay type: ADME, cell-based
# Summary of the method: (§6)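 MTS assay measuring bioreduction to formazan, read as host-cell metabolism/proliferation in subgenomic genotype 1b replicon cells. It was run alongside RT-qPCR-based antiviral testing. Huh-9-13 replicon cells lack the luciferase reporter, carry different adaptive mutations and more HCV RNA than Huh-5-2. HuH6 replicon cells use a different host line from Huh-7 and have distinct adaptive mutations. CC50 is the concentration that halves MTS reduction.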
# [24] = Cytostatic activity against human Huh6 cells carrying HCV genotype 1b I389luc-ubi-neo/NS3-3'/5.1 replicon assessed as reduction in metabolic activity after 72 hrs by MTS assay; assay type: ADME, cell-based; summary of the method: as §6
# [25] = Lipophilicity, log P of the compound by shake flask method; assay type: physicochemical; settings: octanol/water
# Summary of the method: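 Shake flask: compound dissolved in octanol, then 2.5 mL octanol with 2.5 mL water, sealed and agitated, 10 h to equilibrium. Each phase analysed by HPLC (C18, 50% ACN/50% H2O, 0.8 mL/min, UV).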
structure (smiles),measurement,setting,value
CN1c2c(C(=O)Nc3ccc(NS(C)(=O)=O)cc3)nn(-c3cccc(Cl)c3)c2-c2ccccc2S1(=O)=O,Papp,[1],2.3 ×10⁻⁶ cm/s
same,Papp,[2],4.2 ×10⁻⁶ cm/s
same,R%,[3],7.3%
same,R%,[4],3.2%
same,remaining at 1 h,[5],99.9%
same,Activity,[6],Non-toxic
same,Activity,[7],Toxic
same,Activity,[8],Toxic
same,inhibition,[9],> 50%
same,IC50,[10],4.3 µM
same,EC50,Hepatitis C virus [11],7.6 µM
same,IC50,[12],5.1 µM
same,IC50,[13],9.3 µM
same,Ratio IC50,[14],29.7
same,Ratio IC50,[15],1.2
same,Ratio IC50,[16],2.2
same,IC50,[17],128 µM
same,EC50,Hepatitis C virus [18],9.8 µM
same,EC90,Hepatitis C virus [18],41 µM
same,CC50,[19],> 179 µM
same,Activity,[20],Toxic
same,Ratio CC50/EC50,[21],>18
same,EC50,Hepatitis C virus [22],14 µM
same,CC50,[23],> 90 µM
same,CC50 at 72 h,[24],> 90 µM
same,logP,[25],2.11
